{"source": "ChEMBL document CHEMBL4145481", "about": "“Synthesis and biological evaluation of novel bavachinin analogs as anticancer agents” (Eur J Med Chem, 2018)", "key": {"HepG2": {"test_system": "HepG2", "experiment": "Cytotoxicity against human HepG2 cells", "format": "functional, cell-based"}, "HCT-116 [1]": {"test_system": "HCT-116", "experiment": "Antimigratory activity against human HCT116 cells assessed as inhibition of wound closure up to 24 hrs by wound scratch assay", "format": "functional, cell-based", "procedure,_shortened": "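HCT-116 cells were plated at 8×10^5/well and grown to 70–80% confluence, then serum-starved 24 h. The monolayer was scratched with a pipette tip and treated at 3.6, 7.2 and 14.4 μM for 24 h. Wounds were imaged at 0 and 24 h (20x). Percent wound closure was computed from wound areas relative to control; means ± SD, n = 3.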"}, "A549 [2]": {"test_system": "A549", "experiment": "Cytotoxicity against human A549 cells assessed as growth inhibition after 48 hrs by SRB assay", "format": "functional, cell-based", "details": "A549, 48 h", "procedure,_shortened": "(§1)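 Cells were grown in RPMI-1640 with 10% FBS and penicillin/streptomycin at 37°C, 5% CO₂. Seeding was PC-3 7000, MCF-7 8000, A549 7500 and HCT-116 7000 cells/well, with 24 h attachment. Cells were exposed to 1, 5, 10, 30 and 50 μM for 48 h, with a 5-fluorouracil reference. Cells were TCA-fixed (1 h, 4°C) and stained with 0.4% SRB. Bound dye was dissolved in 10 mM Tris pH 10.4 and read at 540 nm. IC50 came from the concentration-response.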"}, "PC-3 [3]": {"test_system": "PC-3", "experiment": "Cytotoxicity against human PC3 cells assessed as growth inhibition at 50 uM after 48 hrs by SRB assay relative to control", "format": "functional", "details": "PC-3, 48 h, read-out: GI", "procedure,_shortened": "(§2)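 SRB growth-inhibition run in RPMI-1640/10% FBS at 37°C, 5% CO₂. Cell lines were seeded (PC-3 7000, MCF-7 8000, A549 7500, HCT-116 7000/well) and attached 24 h. The treatment series included 50 μM, with 48 h exposure. Cells were cold-TCA fixed and stained with 0.4% SRB. Dye was solubilized in 10 mM Tris pH 10.4 and read at 540 nm against untreated control.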"}, "HCT-116 [4]": {"test_system": "HCT-116", "experiment": "Cytotoxicity against human HCT116 cells assessed as growth inhibition after 48 hrs by SRB assay", "format": "functional, cell-based", "details": "HCT-116, 48 h", "procedure,_shortened": "as §1"}, "A549 [5]": {"test_system": "A549", "experiment": "Cytotoxicity against human A549 cells assessed as growth inhibition at 50 uM after 48 hrs by SRB assay relative to control", "format": "functional", "details": "A549, 48 h, read-out: GI", "procedure,_shortened": "as §2"}, "HCT-116 [6]": {"test_system": "HCT-116", "experiment": "Anticlonogenic activity against human HCT116 cells incubated for 24 hrs measured up to 14 days by crystal violet staining-based assay", "format": "functional, cell-based", "procedure,_shortened": "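HCT-116 cells (8x10^4/mL/well) were treated 24 h at 3.6, 7.2 and 14.4 μM. They were then trypsinized and re-seeded at 1000 cells/well, and grown about 14 days to colonies of >50 cells. Colonies were fixed in 4% formaldehyde and stained with 0.5% crystal violet. Colony number was expressed relative to untreated control, with 5-fluorouracil as reference; means ± SD, n = 3.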"}, "HCT-116 [7]": {"test_system": "HCT-116", "experiment": "Induction of morphological changes in human HCT116 cells assessed as cell shrinkage after 24 hrs by phase contrast microscopic analysis", "format": "functional, cell-based", "procedure,_shortened": "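HCT-116 cells were exposed 24 h to 3.6, 7.2 and 14.4 μM, alongside an untreated control. Morphology was photographed by phase contrast microscopy at 20x.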"}, "MCF7 [8]": {"test_system": "MCF7", "experiment": "Cytotoxicity against human MCF7 cells assessed as growth inhibition at 50 uM after 48 hrs by SRB assay relative to control", "format": "functional", "details": "MCF7, 48 h, read-out: GI", "procedure,_shortened": "as §2"}, "HCT-116 [9]": {"test_system": "HCT-116", "experiment": "Cytotoxicity against human HCT116 cells assessed as growth inhibition at 50 uM after 48 hrs by SRB assay relative to control", "format": "functional", "details": "HCT-116, 48 h, read-out: GI", "procedure,_shortened": "as §2"}, "HCT-116 [10]": {"test_system": "HCT-116", "experiment": "Induction of mitochondrial membrane potential loss in human HCT116 cells after 24 hrs by rhodamine123 staining based fluorescence microscopic analysis", "format": "functional, cell-based", "procedure,_shortened": "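Cells were seeded at 1×10^6/1.5 mL/well and treated 24 h at 3.6, 7.2 and 14.4 μM, with 5-FU at 5 μM as reference. Rhodamine-123 (10 nM) was added for the final 1 h. After a PBS wash, fluorescence was imaged by microscopy.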"}, "HCT-116 [11]": {"test_system": "HCT-116", "experiment": "Induction of apoptosis in human HCT116 cells assessed as PARP cleavage at 3.6 uM after 24 hrs by Western blot analysis", "format": "functional, cell-based", "procedure,_shortened": "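HCT-116 cells were treated 24 h at 3.6, 7.2 and 14.4 μM. RIPA whole-cell lysates with protease/phosphatase inhibitors were BCA-quantified. Equal protein was run on 10% SDS-PAGE and transferred to PVDF, then blocked with 5% BSA/TBST for 1 h. Blots were probed with anti-PARP (1:1000) and β-actin (1:500, loading control) plus HRP secondaries. The read-out was the 89 kDa cleaved fragment.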"}, "MCF7 [12]": {"test_system": "MCF7", "experiment": "Cytotoxicity against human MCF7 cells assessed as growth inhibition after 48 hrs by SRB assay", "format": "functional, cell-based", "details": "MCF7, 48 h", "procedure,_shortened": "as §1"}, "PC-3 [13]": {"test_system": "PC-3", "experiment": "Cytotoxicity against human PC3 cells assessed as growth inhibition after 48 hrs by SRB assay", "format": "functional, cell-based", "details": "PC-3, 48 h", "procedure,_shortened": "as §1"}}, "note": "pIC50: −log10 of the molar value. Calls of active or inactive are those of the source. No cut-off for these calls is given here."}
{"smiles": "COc1cc2c(cc1CC=C(C)C)C(=O)C[C@@H](c1ccc(OC3O[C@H](CO)[C@@H](O)[C@H](O)[C@H]3O)cc1)O2", "note": "(some centres undefined)", "values": [{"measurement": "pIC50", "setting": "HepG2", "value": 4.31}]}
{"smiles": "COc1ccc([C@@H]2C/C(=N/OCc3cn(-c4ccc(C(N)=O)cc4)nn3)c3cc(CC=C(C)C)c(OC)cc3O2)cc1", "values": [{"measurement": "inhibition", "setting": "HCT-116 [1]", "value": "Dose-dependent effect"}, {"measurement": "pIC50", "setting": "A549 [2]", "value": 5.11}, {"measurement": "inhibition of growth at 50 µM", "setting": "PC-3 [3]", "value": 100, "unit": "%"}, {"measurement": "pIC50", "setting": "HCT-116 [4]", "value": 5.15}, {"measurement": "inhibition of growth at 50 µM", "setting": "A549 [5]", "value": 100, "unit": "%"}, {"measurement": "Activity", "setting": "HCT-116 [6]", "value": "Dose-dependent effect"}, {"measurement": "Activity", "setting": "HCT-116 [7]", "value": "Dose-dependent effect"}, {"measurement": "inhibition of growth at 50 µM", "setting": "MCF7 [8]", "value": 100, "unit": "%"}, {"measurement": "inhibition of growth at 50 µM", "setting": "HCT-116 [9]", "value": 100, "unit": "%"}, {"measurement": "Activity", "setting": "HCT-116 [10]", "value": "Dose-dependent effect"}, {"measurement": "Activity", "setting": "HCT-116 [11]", "value": "Active"}, {"measurement": "pIC50", "setting": "MCF7 [12]", "value": 4.93}, {"measurement": "pIC50", "setting": "PC-3 [13]", "value": 4.79}]}
